Common to all, as to format: functional
The nature of assay [1]: Antiinflammatory activity in Swiss albino mouse macrophage assessed as inhibition of LPS-induced IL1-beta production at 10 ug/ml treated 30 mins before LPS challenge measured after 24 hrs by ELISA. In outline: (§1)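 Peritoneal macrophages from 8-week-old female Swiss albino mice, elicited by i.p. 1% peptone (1 mL) 3 days before harvest and collected by PBS (pH 7.4) lavage, were used at 2 × 10^6 live cells/mL. Cells were kept in RPMI 1640 with 10% heat-inactivated FCS and penicillin/streptomycin at 37 °C, 5% CO2. Adherent cells were kept after 2 h. Compounds were given in DMSO, with a DMSO vehicle control. LPS was 0.5 µg/mL. Cytokines were measured in supernatants by mouse sandwich ELISA kits. n = 4, Student t-test versus vehicle.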
(In general: An ELISA detects its analyte on a solid surface through an enzyme-linked reagent.)

Assay [2] is described as follows: Antiinflammatory activity in Swiss albino mouse macrophage assessed as inhibition of LPS-induced TNFalpha production at 1 ug/ml treated 30 mins before LPS challenge measured after 24 hrs by ELISA. An outline of the steps: as §1
Assay [3] can be described thus: Antiinflammatory activity in Swiss albino mouse macrophage assessed as inhibition of LPS-induced IL-6 production at 1 ug/ml treated 30 mins before LPS challenge measured after 24 hrs by ELISA. An outline of the steps:
as §1

The nature of assay [4]: Antiinflammatory activity in Swiss albino mouse macrophage assessed as inhibition of LPS-induced IL-6 production at 10 ug/ml treated 30 mins before LPS challenge measured after 24 hrs by ELISA. In outline: as §1
The nature of assay [5]: Antiinflammatory activity in Swiss albino mouse macrophage assessed as inhibition of LPS-induced TNFalpha production at 10 ug/ml treated 30 mins before LPS challenge measured after 24 hrs by ELISA. An outline of the steps: as §1
Assay [6] can be described thus: Antiinflammatory activity in Swiss albino mouse macrophage assessed as inhibition of LPS-induced IL1-beta production at 1 ug/ml treated 30 mins before LPS challenge measured after 24 hrs by ELISA. An outline of the steps: as §1

Structures are written as SMILES.

Usually inhibition stands for the relative decrease from the control value, in per cent. Turning to `COc1cc([C@H]2Oc3c(OC)c([N+](=O)[O-])c4ccc(=O)oc4c3O[C@@H]2CO)c([N+](=O)[O-])cc1OC`, the inhibition at 10 µg/mL in assay [1] amounted to 70.2%; in assay [4], 80.2%; in assay [5], 78%. The figures for the inhibition at 1 µg/mL in assay [2], in assay [3] and in assay [6] were 76.6%, 86.4% and 72%, respectively.

As to `COc1ccc([C@H]2Oc3c(OC)c(Cl)c4ccc(=O)oc4c3O[C@@H]2CO)cc1OC`, the inhibition at 10 µg/mL in assay [1] was determined as 40.1%; in assay [4] it was 56.2%; in assay [5], 49.6%. Further, the figures for the inhibition at 1 µg/mL in assay [2], in assay [3] and in assay [6] were 50.2%, 57.5% and 59.2%, respectively.

For `COc1ccc([C@H]2Oc3c(OC)c(Br)c4ccc(=O)oc4c3O[C@@H]2CO)cc1OC`, the inhibition at 10 µg/mL in assay [1] was determined as 44.7%; in assay [4], 60%; in assay [5] it was 42%. In addition, the inhibition at 1 µg/mL in assay [2] was 44.8%; in assay [3] it was 59.8%; in assay [6] it was 50.1%.

As for `COc1cc([C@H]2Oc3c(OC)c(Br)c4ccc(=O)oc4c3O[C@@H]2COC(C)=O)ccc1O`, the results for the inhibition at 10 µg/mL in assay [1], in assay [4] and in assay [5] were 58.8%, 52.5% and 54.2%, respectively. Moreover, the inhibition at 1 µg/mL in assay [2] amounted to 54.5%; in assay [3] it was 60.2%; in assay [6] it was 55.3%.

Regarding `COc1cc([C@H]2Oc3c(OC)c([N+](=O)[O-])c4ccc(=O)oc4c3O[C@@H]2CO[N+](=O)[O-])c([N+](=O)[O-])cc1OC`, the inhibition at 10 µg/mL in assay [1] stood at 53.3%; in assay [4], 79%; in assay [5], 60.6%. Further, the inhibition at 1 µg/mL stood at 64.8% in assay [2], 81.4% in assay [3] and 59.1% in assay [6].

For `COc1cc([C@H]2Oc3c(OC)c([N+](=O)[O-])c4ccc(=O)oc4c3O[C@@H]2COC(C)=O)ccc1OC(C)=O`, the inhibition at 10 µg/mL in assay [1] amounted to 65.3%; in assay [4] it was 82%; in assay [5], 67.8%. For the same compound, the inhibition at 1 µg/mL in assay [2] stood at 70.5%; in assay [3], 87.2%; in assay [6], 70.4%.

On to `O=C(O)Cc1ccccc1Nc1c(Cl)cccc1Cl` [DICLOFENAC SODIUM], for which the inhibition at 1 µg/mL in assay [2] worked out at 46.5%; in assay [3], 51.1%; in assay [6], 38.5%.

On to `COc1cc([C@H]2Oc3c(OC)cc4ccc(=O)oc4c3O[C@@H]2COC(C)=O)ccc1O` [DURANTIN A], for which the inhibition at 10 µg/mL in assay [1] is 74.8%; in assay [4], 78.3%; in assay [5] it was 76.2%. Moreover, the inhibition at 1 µg/mL in assay [2] amounted to 73.3%; in assay [3], 81.9%; in assay [6] it was 109%.
